In ChEMBL document CHEMBL1151800, “Synthesis, biological evaluation and SAR study of novel pyrazole analogues as inhibitors of Mycobacterium tuberculosis” (2008) one finds MIC data, which are given here for 21 compounds.

This test concerns Mycobacterium tuberculosis. Put plainly: Antimycobacterial activity against Mycobacterium tuberculosis H37Rv ATCC 27294 after 21 to 28 days by twofold agar dilution method. The class given is functional. The essentials:
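Twofold agar dilution on Middlebrook 7H11 agar with 10% OADC enrichment, compounds at […]. Each well received 10 μL of H37Rv suspension at 1.5 x 10⁵ cfu/mL grown in 7H9 broth with 10% ADC, giving a final inoculum of 1.5 x 10³ per well. Incubated 21–28 days. MIC read as lowest concentration completely inhibiting visible growth.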
In general terms: Agar dilution tests growth on a series of plates holding different concentrations.

Molecules are shown by their SMILES. Converted amounts (≈) assume the structure as drawn.

One may read the MIC as the lowest concentration found to suppress growth. A high value points to weaker potency.

The compound `CC(C)c1[nH]n(-c2ccc(Cl)cc2)c(=O)c1C(=O)c1ccc(Cl)cc1` came in with a minimal inhibitory concentration (MIC) of 32 µg/mL (≈ 85.3 µM). As for `Cc1[nH]n(-c2ccc(Br)cc2)c(=O)c1C(=O)c1ccc(Cl)cc1`, the MIC turned out to be 4 µg/mL (≈ 10.2 µM).

Compound `O=C(c1ccc(Cl)cc1)c1c(-c2ccccc2)[nH]n(-c2ccccc2)c1=O` displayed a minimal inhibitory concentration (MIC) of 32 µg/mL (≈ 85.4 µM). As for `O=C(c1ccc(Cl)cc1)c1c(C(F)(F)F)[nH]n(-c2ccc(Cl)cc2)c1=O`, the MIC is greater than 64 µg/mL. With `Cc1[nH]n(-c2ccc(C(C)C)cc2)c(=O)c1C(=O)c1ccc(Cl)cc1`, the minimum inhibitory concentration (MIC) amounted to 16 µg/mL (≈ 45.1 µM). The compound `CC(C)c1[nH]n(-c2ccccc2)c(=O)c1C(=O)c1ccc(Cl)cc1` yielded a minimal inhibitory concentration (MIC) of 64 µg/mL (≈ 188 µM). `Cc1ccc(-n2[nH]c(-c3ccccc3)c(C(=O)c3ccc(Cl)cc3)c2=O)cc1` had a minimal inhibitory concentration (MIC) of 32 µg/mL (≈ 82.3 µM). The figure for `Cc1[nH]n(-c2ccc(F)cc2)c(=O)c1C(=O)c1ccc(Cl)cc1` is 12.5 µg/mL (≈ 37.8 µM). Compound `Cc1[nH]n(-c2ccc(Cl)cc2)c(=O)c1C(=O)c1ccc(Cl)cc1` had a minimal inhibitory concentration (MIC) of 6.25 µg/mL (≈ 18 µM). Compared with the last compound, the MIC is about 2-fold lower. The figure for `O=C(c1ccc(Cl)cc1)c1c(C(F)(F)F)[nH]n(-c2ccccc2)c1=O` is greater than 64 µg/mL.

Consider `CC(C)c1ccc(-n2[nH]c(-c3ccccc3)c(C(=O)c3ccc(Cl)cc3)c2=O)cc1`, for which the minimal inhibitory concentration (MIC) worked out at 32 µg/mL (≈ 76.8 µM).

Regarding `O=C(c1ccc(Cl)cc1)c1c(-c2ccccc2)[nH]n(-c2ccc(Cl)cc2)c1=O`, 16 µg/mL (≈ 39.1 µM) was the least that counted as inhibitory (MIC). Against the preceding compound, the MIC is about 2-fold lower. The figure for `Cc1ccc(-n2nc(C)c(C(=O)c3ccc(Cl)cc3)c2O)cc1` is 16 µg/mL (≈ 49 µM); for `Cc1c(C(=O)c2ccc(Cl)cc2)c(=O)n(-c2ccc(Cl)cc2)n1Cc1ccc(F)cc1` it is 32 µg/mL (≈ 70.3 µM); for `Cc1c(C(=O)c2ccc(Cl)cc2)c(=O)n(-c2ccc(Cl)cc2)n1Cc1ccccc1` it is 16 µg/mL (≈ 36.6 µM). The compound `Cc1c(C(=O)c2ccc(Cl)cc2)c(=O)n(-c2ccccc2)n1C` displayed a minimum inhibitory concentration (MIC) greater than 100 µg/mL. Take `Cc1c(C(=O)c2ccc(Cl)cc2)c(=O)n(-c2ccccc2)n1Cc1ccc(F)cc1`: it took 32 µg/mL (≈ 76 µM) to inhibit growth (MIC). Turning to `Cc1c(C(=O)c2ccc(Cl)cc2)c(=O)n(-c2ccc(Cl)cc2)n1Cc1ccc([N+](=O)[O-])cc1`, it took 32 µg/mL (≈ 66.3 µM) to inhibit growth (MIC).

Compound `Cc1c(C(=O)c2ccc(Cl)cc2)c(=O)n(-c2ccccc2)n1Cc1ccc([N+](=O)[O-])cc1` had an MIC greater than 32 µg/mL. To `Cc1nn(-c2ccccc2)c(O)c1C(=O)c1ccc(Cl)cc1` belongs 6.25 µg/mL (≈ 20 µM); to `Cc1c(C(=O)c2ccc(Cl)cc2)c(=O)n(-c2ccccc2)n1Cc1ccccc1`, greater than 64 µg/mL.
